Data as given in ChEMBL document CHEMBL4028845, “Design, Synthesis, and Properties of a Potent Inhibitor of Pseudomonas aeruginosa Deacetylase LpxC” (J Med Chem, 2017).
≈ marks a conversion by molar mass, not a printed value. Blank lines part the entries; values can stand above or below the molecule they belong to. Calls of active or inactive are those of the source. The calls are words filed in the database; no cut-off is given here.

How the values were obtained:
[1] = Cytotoxicity against human HepG2 cells assessed as reduction in cell viability after 72 hrs by WST1 assay; format: cell-based
Outline: (§1)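 Cells were grown and assayed in medium with 10% heat-inactivated FBS and exposed to compound for 72 h. Metabolic activity was read as WST-1 cleavage to formazan at A450, with puromycin as positive control. CC50 (50% reduction in viability) was calculated from dose-response curves.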

Pseudomonas aeruginosa [2] = test: Antibacterial activity against hypersusceptible Pseudomonas aeruginosa Z61 after 18 to 24 hrs; format: functional
Outline: (§2)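 Broth MIC per CLSI guidelines in cation-adjusted Mueller Hinton broth. Compounds were dissolved and serially diluted in DMSO (carbapenems in water) before addition to plates. Incubation was at 37 °C for 18−24 h. MIC is the lowest concentration preventing visible growth. MIC50/MIC90 are the concentrations inhibiting 50% or 90% of isolates tested.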

[3] = Cytotoxicity against human K562 cells assessed as reduction in cell viability after 72 hrs by WST1 assay; format: cell-based; outline: as §1
Pseudomonas aeruginosa [4] = test: Antibacterial activity against Pseudomonas aeruginosa PAO1 K767 after 18 to 24 hrs; format: functional; outline: as §2
[5] = Solubility of the compound at pH 6.8 by high throughput screening assay; format: physicochemical; details: buffer
Pseudomonas aeruginosa [6] = test: Antibacterial activity against mexAB-oprM deficient Pseudomonas aeruginosa K1119 after 18 to 24 hrs; format: functional; outline: as §2
[7] = target: T1, UDP-3-O-acyl-N-acetylglucosamine deacetylase (Pseudomonas aeruginosa (strain ATCC 15692 / PAO1 / 1C / PRS 101 / LMG12228), UniProt P47205); test: Inhibition of Pseudomonas aeruginosa LpxC using UDP-3-O-(R-hydroxydecanoyl)-N-acetylglucosamine as substrate preincubated for 30 mins followed by substrate addition measured after 20 mins by LC-MS/MS analysis
T1 sequence (P47205 whole entry): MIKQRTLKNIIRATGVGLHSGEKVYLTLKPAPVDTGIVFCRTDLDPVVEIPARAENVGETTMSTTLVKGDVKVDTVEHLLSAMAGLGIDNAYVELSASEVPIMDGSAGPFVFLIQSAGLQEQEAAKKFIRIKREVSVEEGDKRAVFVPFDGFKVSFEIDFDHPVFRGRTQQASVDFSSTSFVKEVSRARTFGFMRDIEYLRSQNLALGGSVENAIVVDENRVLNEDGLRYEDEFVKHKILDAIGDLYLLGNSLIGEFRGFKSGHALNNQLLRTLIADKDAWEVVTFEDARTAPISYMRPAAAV

Pseudomonas aeruginosa [8] = test: Antibacterial activity against Pseudomonas aeruginosa clinical isolate after 18 to 24 hrs; format: functional
Pseudomonas aeruginosa [9] = test: Antibacterial activity against Pseudomonas aeruginosa NB52096 after 18 to 24 hrs; format: functional; outline: as §2
Histone deacetylase 5 = Histone deacetylase 5 (Homo sapiens, UniProt Q9UQL6); test: Inhibition of human HDAC5
Histone deacetylase 5, sequence (Q9UQL6 whole entry): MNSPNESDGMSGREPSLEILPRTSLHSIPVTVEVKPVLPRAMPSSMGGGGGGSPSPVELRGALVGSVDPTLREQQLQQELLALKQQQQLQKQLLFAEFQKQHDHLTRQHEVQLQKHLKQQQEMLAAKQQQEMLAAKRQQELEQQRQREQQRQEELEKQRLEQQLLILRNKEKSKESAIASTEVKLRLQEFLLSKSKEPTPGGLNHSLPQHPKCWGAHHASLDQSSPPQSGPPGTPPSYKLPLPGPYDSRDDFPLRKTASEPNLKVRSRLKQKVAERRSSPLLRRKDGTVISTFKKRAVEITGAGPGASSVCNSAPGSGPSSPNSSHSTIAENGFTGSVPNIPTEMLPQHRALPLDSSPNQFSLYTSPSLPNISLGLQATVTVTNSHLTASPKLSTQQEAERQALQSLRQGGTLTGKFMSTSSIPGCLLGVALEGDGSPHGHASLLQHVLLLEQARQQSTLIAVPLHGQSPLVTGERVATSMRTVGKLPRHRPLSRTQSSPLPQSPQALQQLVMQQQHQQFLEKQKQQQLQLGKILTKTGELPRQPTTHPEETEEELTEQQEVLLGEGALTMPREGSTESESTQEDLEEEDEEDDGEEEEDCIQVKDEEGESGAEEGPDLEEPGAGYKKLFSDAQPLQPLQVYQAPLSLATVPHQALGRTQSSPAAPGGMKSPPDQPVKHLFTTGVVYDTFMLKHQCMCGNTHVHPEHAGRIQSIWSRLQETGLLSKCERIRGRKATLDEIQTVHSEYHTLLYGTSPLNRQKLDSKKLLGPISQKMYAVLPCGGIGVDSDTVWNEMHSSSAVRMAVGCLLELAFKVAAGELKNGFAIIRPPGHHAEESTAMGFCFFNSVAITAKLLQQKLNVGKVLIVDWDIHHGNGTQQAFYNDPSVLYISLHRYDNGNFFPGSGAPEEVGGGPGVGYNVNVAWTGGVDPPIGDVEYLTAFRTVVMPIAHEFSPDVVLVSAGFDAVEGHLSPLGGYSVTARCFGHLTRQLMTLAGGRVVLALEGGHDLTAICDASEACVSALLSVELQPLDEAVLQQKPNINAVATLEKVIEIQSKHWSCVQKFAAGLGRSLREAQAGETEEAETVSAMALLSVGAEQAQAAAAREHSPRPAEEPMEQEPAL

Klebsiella aerogenes = test: Antibacterial activity against Enterobacter aerogenes NB24004 after 18 to 24 hrs; format: functional; outline: as §2
Escherichia coli [10] = test: Antibacterial activity against Escherichia coli NB27047 after 18 to 24 hrs; format: functional; outline: as §2
[11] = Protein binding in mouse plasma; format: ADME, cell-free; details: read-out: PPB (converted)
Burkholderia cepacia = test: Antibacterial activity against Burkholderia cepacia NB49016 after 18 to 24 hrs; format: functional; outline: as §2
Klebsiella pneumoniae = test: Antibacterial activity against Klebsiella pneumoniae NB29018 after 18 to 24 hrs; format: functional; outline: as §2
Proteus mirabilis = test: Antibacterial activity against Proteus mirabilis NB32022 after 18 to 24 hrs; format: functional; outline: as §2
[12] = Protein binding in rat plasma; format: ADME, cell-free; details: read-out: PPB (converted)
[13] = Protein binding in human plasma; format: ADME, cell-free; details: read-out: PPB (converted)
Histone deacetylase 1 = Histone deacetylase 1 (Homo sapiens, UniProt Q13547); test: Inhibition of human HDAC1
Histone deacetylase 1, sequence (Q13547 whole entry): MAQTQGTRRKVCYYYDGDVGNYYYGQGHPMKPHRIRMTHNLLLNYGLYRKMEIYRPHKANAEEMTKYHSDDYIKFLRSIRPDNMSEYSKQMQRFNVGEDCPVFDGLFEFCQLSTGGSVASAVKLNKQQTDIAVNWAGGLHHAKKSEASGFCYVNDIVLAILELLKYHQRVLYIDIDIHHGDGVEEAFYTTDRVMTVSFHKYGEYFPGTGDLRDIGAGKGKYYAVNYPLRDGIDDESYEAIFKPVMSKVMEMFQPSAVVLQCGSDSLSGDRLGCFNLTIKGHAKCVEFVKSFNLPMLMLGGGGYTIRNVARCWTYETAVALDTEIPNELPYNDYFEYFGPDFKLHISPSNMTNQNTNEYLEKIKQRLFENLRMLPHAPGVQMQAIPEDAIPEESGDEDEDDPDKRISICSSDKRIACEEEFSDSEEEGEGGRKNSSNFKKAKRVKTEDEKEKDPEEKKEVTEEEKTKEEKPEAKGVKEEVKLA

Histone deacetylase 3 = Histone deacetylase 3 (Homo sapiens, UniProt O15379); test: Inhibition of human HDAC3
Histone deacetylase 3, sequence (O15379 whole entry): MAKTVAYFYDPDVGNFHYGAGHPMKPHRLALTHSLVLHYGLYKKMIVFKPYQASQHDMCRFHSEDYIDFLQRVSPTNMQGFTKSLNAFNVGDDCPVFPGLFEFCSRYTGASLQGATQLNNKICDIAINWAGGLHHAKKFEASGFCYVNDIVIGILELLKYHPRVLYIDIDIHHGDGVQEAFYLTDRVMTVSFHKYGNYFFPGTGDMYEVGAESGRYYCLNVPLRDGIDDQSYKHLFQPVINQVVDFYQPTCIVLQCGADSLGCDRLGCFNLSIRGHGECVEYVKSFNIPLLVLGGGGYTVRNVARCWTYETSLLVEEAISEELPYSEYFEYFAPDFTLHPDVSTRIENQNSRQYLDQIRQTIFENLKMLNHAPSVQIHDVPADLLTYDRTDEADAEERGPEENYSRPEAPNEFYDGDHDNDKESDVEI

Pseudomonas aeruginosa [14] = test: Antibacterial activity against Pseudomonas aeruginosa clinical isolate infected in iv dosed BalbC mouse neutropenic model assessed as concentration required to show reduction in bacterial burden in lung of 2 log below stasis administered as bid at 2 and 8 hrs post infection measured after 24 hrs
[15] = target: Polyamine deacetylase HDAC10 (Homo sapiens, UniProt Q969S8); test: Inhibition of human HDAC10
Pseudomonas aeruginosa [16] = test: Antibacterial activity against Pseudomonas aeruginosa ATCC 27853 in CD1 mouse thigh infection model assessed as reduction in bacterial burden in thigh at 160 to 320 mg/kg, iv administered at 2 hrs post infection measured after 24 hrs
Histone deacetylase 8 = Histone deacetylase 8 (Homo sapiens, UniProt Q9BY41); test: Inhibition of human HDAC8
Histone deacetylase 8, sequence (Q9BY41 whole entry): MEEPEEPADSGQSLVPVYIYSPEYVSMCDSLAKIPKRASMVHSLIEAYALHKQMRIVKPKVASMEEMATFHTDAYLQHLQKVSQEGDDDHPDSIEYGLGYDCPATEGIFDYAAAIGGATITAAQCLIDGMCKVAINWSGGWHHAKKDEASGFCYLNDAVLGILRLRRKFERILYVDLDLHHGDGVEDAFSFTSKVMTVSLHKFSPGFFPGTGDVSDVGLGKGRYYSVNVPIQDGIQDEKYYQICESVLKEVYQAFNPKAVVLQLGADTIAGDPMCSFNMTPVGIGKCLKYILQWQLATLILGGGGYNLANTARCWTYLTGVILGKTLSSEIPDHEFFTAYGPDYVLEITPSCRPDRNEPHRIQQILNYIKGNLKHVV

Klebsiella oxytoca = test: Antibacterial activity against Klebsiella oxytoca NB30007 after 18 to 24 hrs; format: functional; outline: as §2
Histone deacetylase 4 = Histone deacetylase 4 (Homo sapiens, UniProt P56524); test: Inhibition of human HDAC4
Histone deacetylase 4, sequence (P56524 whole entry): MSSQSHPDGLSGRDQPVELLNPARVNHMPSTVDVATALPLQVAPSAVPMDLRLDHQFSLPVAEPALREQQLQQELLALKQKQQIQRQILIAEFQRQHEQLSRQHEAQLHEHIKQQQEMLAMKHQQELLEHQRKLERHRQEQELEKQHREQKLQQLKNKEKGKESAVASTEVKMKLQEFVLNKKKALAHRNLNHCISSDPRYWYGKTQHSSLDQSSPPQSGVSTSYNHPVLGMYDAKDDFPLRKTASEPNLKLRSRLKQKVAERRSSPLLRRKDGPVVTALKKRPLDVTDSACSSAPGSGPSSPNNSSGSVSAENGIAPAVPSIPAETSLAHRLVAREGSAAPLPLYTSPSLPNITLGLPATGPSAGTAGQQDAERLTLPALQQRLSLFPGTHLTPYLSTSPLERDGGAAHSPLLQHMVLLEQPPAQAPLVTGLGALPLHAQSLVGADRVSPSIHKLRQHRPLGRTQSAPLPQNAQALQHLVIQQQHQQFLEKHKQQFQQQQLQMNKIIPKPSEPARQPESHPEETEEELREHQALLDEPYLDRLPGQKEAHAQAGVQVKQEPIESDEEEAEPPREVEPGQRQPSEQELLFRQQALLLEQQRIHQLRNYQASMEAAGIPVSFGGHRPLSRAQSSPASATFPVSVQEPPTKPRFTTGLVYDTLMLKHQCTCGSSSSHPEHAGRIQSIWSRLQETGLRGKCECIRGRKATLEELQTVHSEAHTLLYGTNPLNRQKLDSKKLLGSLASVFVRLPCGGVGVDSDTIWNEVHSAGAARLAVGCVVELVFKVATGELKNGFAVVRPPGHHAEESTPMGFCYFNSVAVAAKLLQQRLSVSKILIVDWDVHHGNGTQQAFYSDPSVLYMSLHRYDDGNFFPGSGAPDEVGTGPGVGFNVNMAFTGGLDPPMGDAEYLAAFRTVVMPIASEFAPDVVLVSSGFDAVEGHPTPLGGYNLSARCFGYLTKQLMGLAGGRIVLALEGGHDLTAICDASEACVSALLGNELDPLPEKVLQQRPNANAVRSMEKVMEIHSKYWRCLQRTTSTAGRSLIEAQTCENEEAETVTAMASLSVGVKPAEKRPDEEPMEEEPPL

Histone deacetylase 2 = Histone deacetylase 2 (Homo sapiens, UniProt Q92769); test: Inhibition of human HDAC2
[17] = test system: Stenotrophomonas maltophilia; test: Antibacterial activity against Stenotrophomonas maltophilia NB55011 after 18 to 24 hrs; format: functional; outline: as §2
Acinetobacter baumannii = test: Antibacterial activity against Acinetobacter baumannii NB48015 after 18 to 24 hrs; format: functional; outline: as §2
[18] = target: Protein deacetylase HDAC6 (Homo sapiens, UniProt Q9UBN7); test: Inhibition of human HDAC6
Escherichia coli [19] = test: Antibacterial activity against efflux pump deficient Escherichia coli after 18 to 24 hrs; format: functional
Outline: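 MIC per CLSI guidelines. Strains grown in cation-adjusted Mueller Hinton broth. Compounds dissolved in DMSO and serially diluted in DMSO (carbapenems in water) before addition to microtiter plates. Incubation at 37 °C for 18−24 h. MIC is the lowest concentration preventing visible growth.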

Histone deacetylase 9 = Histone deacetylase 9 (Homo sapiens, UniProt Q9UKV0); test: Inhibition of human HDAC9
Alcaligenes = test: Antibacterial activity against Alcaligenes xylosus NB56002 after 18 to 24 hrs; format: functional; outline: as §2
Pseudomonas aeruginosa [20] = test: Antibacterial activity against Pseudomonas aeruginosa NB52001 after 18 to 24 hrs; format: functional; outline: as §2
Histone deacetylase 7 = Histone deacetylase 7 (Homo sapiens, UniProt Q8WUI4); test: Inhibition of human HDAC7
Histone deacetylase 7, sequence (Q8WUI4 whole entry): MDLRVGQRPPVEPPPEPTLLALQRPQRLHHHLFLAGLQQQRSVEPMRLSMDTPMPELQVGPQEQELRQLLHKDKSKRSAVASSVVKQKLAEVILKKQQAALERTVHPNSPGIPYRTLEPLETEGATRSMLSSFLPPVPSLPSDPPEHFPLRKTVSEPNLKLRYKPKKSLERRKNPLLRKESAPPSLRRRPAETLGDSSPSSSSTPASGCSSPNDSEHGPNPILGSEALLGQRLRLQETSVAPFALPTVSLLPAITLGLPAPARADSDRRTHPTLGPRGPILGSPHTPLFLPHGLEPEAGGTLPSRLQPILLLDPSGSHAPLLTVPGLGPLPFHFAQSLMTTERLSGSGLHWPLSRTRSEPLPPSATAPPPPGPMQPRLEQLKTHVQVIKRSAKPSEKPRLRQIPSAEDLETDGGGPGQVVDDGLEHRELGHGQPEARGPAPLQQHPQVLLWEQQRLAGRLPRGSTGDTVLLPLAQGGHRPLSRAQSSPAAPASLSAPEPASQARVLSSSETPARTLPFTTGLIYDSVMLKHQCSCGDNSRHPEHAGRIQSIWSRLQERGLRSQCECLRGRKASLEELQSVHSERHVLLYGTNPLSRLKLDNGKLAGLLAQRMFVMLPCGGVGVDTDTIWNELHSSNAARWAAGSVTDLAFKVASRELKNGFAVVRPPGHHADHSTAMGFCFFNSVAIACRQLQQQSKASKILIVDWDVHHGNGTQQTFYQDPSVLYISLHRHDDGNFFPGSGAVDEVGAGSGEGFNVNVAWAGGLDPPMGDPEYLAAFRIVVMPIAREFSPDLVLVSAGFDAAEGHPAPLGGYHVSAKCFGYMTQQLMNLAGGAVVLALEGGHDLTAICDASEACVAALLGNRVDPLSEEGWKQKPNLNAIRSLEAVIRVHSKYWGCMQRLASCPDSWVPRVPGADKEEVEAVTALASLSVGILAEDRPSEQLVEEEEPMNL

Pseudomonas aeruginosa [21] = test: Antibacterial activity against Pseudomonas aeruginosa clinical isolate infected in iv dosed BalbC mouse neutropenic model assessed as concentration required to show bacterial stasis in lung administered as bid at 2 and 8 hrs post infection measured after 24 hrs
Histone deacetylase 11 = Histone deacetylase 11 (Homo sapiens, UniProt Q96DB2); test: Inhibition of human HDAC11
Histone deacetylase 11, sequence (Q96DB2 whole entry): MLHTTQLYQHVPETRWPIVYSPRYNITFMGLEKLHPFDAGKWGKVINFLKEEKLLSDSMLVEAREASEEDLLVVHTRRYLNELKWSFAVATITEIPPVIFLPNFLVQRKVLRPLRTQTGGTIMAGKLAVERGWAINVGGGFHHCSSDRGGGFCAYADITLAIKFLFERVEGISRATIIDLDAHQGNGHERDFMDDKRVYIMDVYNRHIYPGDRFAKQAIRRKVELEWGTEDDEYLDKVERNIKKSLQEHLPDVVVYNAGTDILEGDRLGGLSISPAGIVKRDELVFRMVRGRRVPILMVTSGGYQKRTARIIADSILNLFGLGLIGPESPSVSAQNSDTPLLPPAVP

Molecule: C[C@@H](N)[C@H](NC(=O)[C@H]1CC[C@H](C(C)(C)C)CC1)C(=O)NO
MIC (Pseudomonas aeruginosa [2]): 32 µg/mL (≈ 107 µM)
MIC (Pseudomonas aeruginosa [4]): 128 µg/mL (≈ 428 µM)
MIC (Pseudomonas aeruginosa [6]): 16 µg/mL (≈ 53.4 µM)
IC50 [7]: 0.117 µM

Molecule: CC1(C)S[C@@H]2[C@H](NC(=O)[C@H](C(=O)O)c3ccsc3)C(=O)N2[C@H]1C(=O)O [TICARCILLIN]
MIC50 (Pseudomonas aeruginosa [8]): 128 µg/mL (≈ 333 µM)
MIC90 (Pseudomonas aeruginosa [8]): > 128 µg/mL

Molecule: C[C@@H](O)[C@H]1C(=O)N2C(C(=O)O)=C(S[C@@H]3CN[C@H](C(=O)N(C)C)C3)[C@H](C)[C@H]12 [MEROPENEM]
MIC50 (Pseudomonas aeruginosa [8]): 2 µg/mL (≈ 5.22 µM)
MIC90 (Pseudomonas aeruginosa [8]): 32 µg/mL (≈ 83.4 µM)

Molecule: CC#CCOc1ccc(C(=O)N[C@H](C(=O)NO)C(C)(C)N)cc1
MIC (Pseudomonas aeruginosa [9]): 2 µg/mL (≈ 6.26 µM)
CC50 at 72 h [1]: > 295 µM
IC50 (Histone deacetylase 5): > 30 µM
MIC (Pseudomonas aeruginosa [2]): 0.25 µg/mL (≈ 0.783 µM)
CC50 at 72 h [3]: > 295 µM
MIC (Klebsiella aerogenes): > 128 µg/mL
MIC (Escherichia coli [10]): 64 µg/mL (≈ 200 µM)
fraction unbound [11]: 0.772
MIC (Burkholderia cepacia): 32 µg/mL (≈ 100 µM)
MIC (Klebsiella pneumoniae): 16 µg/mL (≈ 50.1 µM)
MIC (Proteus mirabilis): 64 µg/mL (≈ 200 µM)
fraction unbound [12]: 0.779
fraction unbound [13]: 0.193
IC50 (Histone deacetylase 1): > 30 µM
IC50 (Histone deacetylase 3): > 30 µM
Activity (Pseudomonas aeruginosa [14]): 20 mg/kg/day
MIC (Pseudomonas aeruginosa [4]): 0.5 µg/mL (≈ 1.57 µM)
solubility ([5]; read-out: solubility): > 327 µg/mL
IC50 [15]: > 30 µM
MIC (Pseudomonas aeruginosa [6]): 0.06 µg/mL (≈ 0.188 µM)
Activity (Pseudomonas aeruginosa [16]): Active
IC50 (Histone deacetylase 8): > 30 µM
MIC (Klebsiella oxytoca): 16 µg/mL (≈ 50.1 µM)
IC50 (Histone deacetylase 4): > 30 µM
IC50 (Histone deacetylase 2): > 30 µM
MIC [17]: 32 µg/mL (≈ 100 µM)
MIC (Acinetobacter baumannii): > 128 µg/mL
IC50 [18]: > 30 µM
MIC (Escherichia coli [19]): 1 to 2 µg/mL (≈ 3.13 to 6.26 µM)
IC50 (Histone deacetylase 9): > 30 µM
MIC50 (Pseudomonas aeruginosa [8]): 1 µg/mL (≈ 3.13 µM)
MIC90 (Pseudomonas aeruginosa [8]): 2 µg/mL (≈ 6.26 µM)
MIC (Alcaligenes): 16 µg/mL (≈ 50.1 µM)
MIC (Pseudomonas aeruginosa [20]): 1 µg/mL (≈ 3.13 µM)
IC50 (Histone deacetylase 7): > 30 µM
Activity (Pseudomonas aeruginosa [21]): 7.1 mg/kg/day
IC50 (Histone deacetylase 11): > 30 µM

Molecule: C[C@@H](O)[C@H]1C(=O)N2C(C(=O)O)=C(SCCNC=N)C[C@H]12 [IMIPENEM ANHYDROUS]
MIC50 (Pseudomonas aeruginosa [8]): 2 µg/mL (≈ 6.68 µM)
MIC90 (Pseudomonas aeruginosa [8]): 16 µg/mL (≈ 53.4 µM)

Molecule: COLISTIN
MIC50 (Pseudomonas aeruginosa [8]): 0.5 µg/mL
MIC90 (Pseudomonas aeruginosa [8]): 2 µg/mL

Molecule: CCc1ccc(-c2ccc(C(=O)N[C@H](C(=O)NO)[C@@H](C)NCC(=O)O)cc2)cc1
MIC (Pseudomonas aeruginosa [2]): 32 µg/mL (≈ 80.1 µM)
MIC (Pseudomonas aeruginosa [4]): 128 µg/mL (≈ 320 µM)
MIC (Pseudomonas aeruginosa [6]): 1 µg/mL (≈ 2.5 µM)
IC50 [7]: 0.001 µM

Further lines, with some results ahead:

MIC (Pseudomonas aeruginosa [2]): 0.5 µg/mL (≈ 1.64 µM)
MIC (Pseudomonas aeruginosa [4]): 2 µg/mL (≈ 6.55 µM)
solubility ([5]; read-out: solubility): 295 µg/mL
MIC (Pseudomonas aeruginosa [6]): 0.25 µg/mL (≈ 0.819 µM)
IC50 [7]: 0.0197 µM
Molecule: CC#CCOc1ccc(C(=O)N[C@H](C(=O)NO)[C@@H](C)N)cc1
CC50 at 72 h [1]: > 419 µM
CC50 at 72 h [3]: > 419 µM

MIC (Pseudomonas aeruginosa [2]): 4 µg/mL (≈ 8.38 µM)
MIC (Pseudomonas aeruginosa [4]): 32 µg/mL (≈ 67 µM)
solubility [5]: 0.392 µM
MIC (Pseudomonas aeruginosa [6]): 0.5 µg/mL (≈ 1.05 µM)
IC50 [7]: 0.00419 µM
Molecule: C[C@@H](NCC(=O)N1CCNC(=O)C1)[C@H](NC(=O)c1ccc(C#Cc2ccccc2)cc1)C(=O)NO
CC50 at 72 h [3]: > 100 µM

MIC (Pseudomonas aeruginosa [2]): 32 µg/mL (≈ 96 µM)
MIC (Pseudomonas aeruginosa [4]): > 128 µg/mL
MIC (Pseudomonas aeruginosa [6]): 16 µg/mL (≈ 48 µM)
IC50 [7]: 0.9 µM
Molecule: CC#CCOc1ccc(C(=O)N[C@H](C(=O)NO)[C@H](N)C(C)C)cc1

MIC50 (Pseudomonas aeruginosa [8]): 16 µg/mL (≈ 21.4 µM)
MIC90 (Pseudomonas aeruginosa [8]): > 128 µg/mL
Molecule: CC[C@H]1OC(=O)[C@H](C)[C@@H](O[C@H]2C[C@@](C)(OC)[C@@H](O)[C@H](C)O2)[C@H](C)[C@@H](O[C@@H]2O[C@H](C)C[C@H](N(C)C)[C@H]2O)[C@](C)(O)C[C@@H](C)CN(C)[C@H](C)[C@@H](O)[C@]1(C)O [AZITHROMYCIN]

MIC (Pseudomonas aeruginosa [2]): 1 µg/mL (≈ 3.41 µM)
MIC (Pseudomonas aeruginosa [4]): 8 µg/mL (≈ 27.3 µM)
solubility ([5]; read-out: solubility): > 293 µg/mL
MIC (Pseudomonas aeruginosa [6]): 0.5 µg/mL (≈ 1.7 µM)
IC50 [7]: 0.0375 µM
Molecule: CCCCc1ccc(C(=O)N[C@H](C(=O)NO)[C@@H](C)N)cc1
CC50 at 72 h [1]: 125 µM
CC50 at 72 h [3]: 42.3 µM

MIC (Pseudomonas aeruginosa [2]): 32 µg/mL (≈ 99.3 µM)
MIC (Pseudomonas aeruginosa [4]): > 128 µg/mL
MIC (Pseudomonas aeruginosa [6]): 16 µg/mL (≈ 49.6 µM)
IC50 [7]: 1.64 µM
Molecule: C[C@@H](N)[C@H](NC(=O)c1ccc(N2CCOCC2)cc1)C(=O)NO

MIC (Pseudomonas aeruginosa [2]): 4 µg/mL (≈ 12.9 µM)
MIC (Pseudomonas aeruginosa [4]): 32 µg/mL (≈ 103 µM)
MIC (Pseudomonas aeruginosa [6]): 1 µg/mL (≈ 3.23 µM)
IC50 [7]: 0.268 µM
Molecule: C[C@@H](N)[C@H](NC(=O)c1ccc(OC(C)(C)C)cc1)C(=O)NO
